Consider 1 molecule from ChEMBL document CHEMBL1144664, “Design, synthesis, and SAR of new pyrrole-oxindole progesterone receptor modulators leading to 5-(7-fluoro-3,3-dimethyl-2-oxo-2,3-dihydro-1H-indol-5-yl)-1-methyl-1H-pyrrole-2-carbonitrile (WAY-255348)” (J Med Chem, 2008).

Molecules are shown by their SMILES.

In general, IC50 refers to the midpoint of a concentration-inhibition curve. Broadly, the half-life is the time in which the quantity being followed falls by half. By bioavailability is commonly meant the share of a dose that reaches the circulation, judged against a reference dose that is usually intravenous. As a reminder, the clearance is the rate of elimination divided by the concentration. The AUC(0-inf) is total exposure, with the tail of the curve extrapolated. By Cmax is commonly meant the highest concentration seen after dosing. For orientation: ED50 means the dose at which the effect has come halfway, by size or by number of responders.

Data set [1] addresses T1, Progesterone receptor (Homo sapiens, UniProt P06401).
T1 sequence (P06401 whole entry): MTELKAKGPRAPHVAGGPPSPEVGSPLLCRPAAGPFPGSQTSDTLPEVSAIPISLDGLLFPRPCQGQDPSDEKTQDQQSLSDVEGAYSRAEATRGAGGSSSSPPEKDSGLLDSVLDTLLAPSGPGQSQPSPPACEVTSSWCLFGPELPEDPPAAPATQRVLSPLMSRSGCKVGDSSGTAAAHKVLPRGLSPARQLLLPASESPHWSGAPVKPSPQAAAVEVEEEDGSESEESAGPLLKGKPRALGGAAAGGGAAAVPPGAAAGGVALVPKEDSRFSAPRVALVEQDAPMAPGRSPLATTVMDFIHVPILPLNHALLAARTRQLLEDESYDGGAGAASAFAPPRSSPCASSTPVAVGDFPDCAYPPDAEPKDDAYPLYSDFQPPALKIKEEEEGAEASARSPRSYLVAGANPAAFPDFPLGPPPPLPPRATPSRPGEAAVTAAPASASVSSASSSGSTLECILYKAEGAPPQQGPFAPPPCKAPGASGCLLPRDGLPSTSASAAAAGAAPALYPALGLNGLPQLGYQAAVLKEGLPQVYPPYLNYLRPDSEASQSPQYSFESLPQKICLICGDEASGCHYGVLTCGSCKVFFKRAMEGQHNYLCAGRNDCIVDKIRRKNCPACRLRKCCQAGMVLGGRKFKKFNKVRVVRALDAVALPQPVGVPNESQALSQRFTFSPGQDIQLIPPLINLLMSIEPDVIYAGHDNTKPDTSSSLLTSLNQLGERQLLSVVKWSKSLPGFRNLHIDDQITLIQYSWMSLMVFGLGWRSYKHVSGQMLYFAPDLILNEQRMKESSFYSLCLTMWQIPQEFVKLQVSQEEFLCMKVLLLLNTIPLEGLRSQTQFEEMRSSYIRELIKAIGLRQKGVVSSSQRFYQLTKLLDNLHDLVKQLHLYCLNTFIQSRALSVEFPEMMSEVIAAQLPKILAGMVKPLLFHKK
Kind of data set: Antagonist activity at human PR expressed in human T47D cells assessed as inhibition of progesterone induced alkaline phosphatase. In kind it is functional, cell-based.

In data set [2] the target is T1, Progesterone receptor. The experiment in a line: Displacement of [3H]R5020 from human PR in human T47D cells by whole cell assay. In kind it is cell-based. (In general: Loss of bound radioactivity is the signal in a displacement assay; it reports binding, not function.)
Data set [3] in a line: Stability in human liver microsome assessed as half life. The conditions noted are these: liver microsomes. In kind it is ADME. An outline of the steps: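 Female rat, cynomolgus monkey and human liver microsome stability; half-life (min) reported.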
Data set [4] in a line: Half life in Sprague-Dawley rat at 5 mg/kg, po. In kind it is ADME, organism-based. Further details: dose 5 mg/kg, route oral. The conditions noted are these: in vivo. An outline of the steps: (§1)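 Female Sprague–Dawley rats dosed as 1-in-4 cassette or discrete studies. iv in DMSO/PEG200 20:80; po in aqueous 2% Tween 80/0.5% methyl cellulose. Parameters reported: C0, Cmax, t1/2, plasma clearance, Vss, AUC0-inf and %F.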

A short description of data set [5]: Oral bioavailability in Sprague-Dawley rat at 5 mg/kg. It counts as ADME, organism-based. To be noted: in vivo. The gist of the method:
as §1

Data set [6] in a line: Drug level in cynomolgus monkey at 1 mg/kg, iv. Further details: dose 1 mg/kg, route intravenous. To be noted: in vivo. It counts as ADME, organism-based, Macaca fascicularis.
The nature of data set [7]: Half life in cynomolgus monkey at 1 mg/kg, iv. It counts as ADME, organism-based, Macaca fascicularis. Further details: dose 1 mg/kg, route intravenous. To be noted: in vivo.
Data set [8] can be described thus: Half life in Sprague-Dawley rat at 0.5 mg/kg, iv. It counts as ADME, organism-based. Further details: dose 0.5 mg/kg, route intravenous. The conditions noted are these: in vivo. An outline of the steps: as §1
A short description of data set [9]: Plasma clearance in Sprague-Dawley rat at 0.5 mg/kg, iv. It counts as ADME, organism-based. Further details: dose 0.5 mg/kg, route intravenous. The gist of the method: as §1
Data set [10] in a line: Half life in Sprague-Dawley rat at 1 mg/kg, iv. It counts as ADME, organism-based. Further details: dose 1 mg/kg, route intravenous. To be noted: in vivo. An outline of the steps:
as §1

The nature of data set [11]: Plasma clearance in Sprague-Dawley rat at 1 mg/kg, iv. In kind it is ADME, organism-based. Further details: dose 1 mg/kg, route intravenous. An outline of the steps: as §1
Data set [12] can be described thus: Volume of distribution at steady state in Sprague-Dawley rat at 1 mg/kg, iv. Further details: dose 1 mg/kg, route intravenous. The conditions noted are these: in vivo, read-out: Vdss. It counts as ADME, organism-based. The gist of the method: as §1
Data set [13] in a line: AUC (0 to infinity) in Sprague-Dawley rat at 1 mg/kg, iv. It counts as ADME, organism-based. Further details: time infinity, dose 1 mg/kg, route intravenous. To be noted: plasma.
Data set [14] in a line: Plasma clearance in cynomolgus monkey at 1 mg/kg, iv. Further details: dose 1 mg/kg, route intravenous. It counts as ADME, organism-based, Macaca fascicularis.
The nature of data set [15]: Cmax in cynomolgus monkey at 5 mg/kg, po. In kind it is ADME, organism-based, Macaca fascicularis. Further details: dose 5 mg/kg, route oral. To be noted: in vivo.
A short description of data set [16]: Half life in cynomolgus monkey at 5 mg/kg, po. It counts as ADME, organism-based, Macaca fascicularis. Further details: dose 5 mg/kg, route oral. To be noted: in vivo.
Data set [17] can be described thus: AUC (0 to infinity) in cynomolgus monkey at 5 mg/kg, po. In kind it is ADME, organism-based, Macaca fascicularis. Further details: dose 5 mg/kg, route oral, time infinity. To be noted: plasma.
Data set [18] deals with Rhesus monkey. The experiment in a line: Effect on endometrium weight of rhesus monkey. In kind it is functional, Macaca mulatta. The gist of the method:
(§2)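 Adult female rhesus macaques (n=3) with regular cycles dosed 10 mg/(kg·day) po in 2% Tween 80/0.5% methylcellulose with cherry flavoring for 28 days from cycle day 2. Serum estradiol and progesterone measured every 3 days. Necropsy on day 28. Uterine weights are of half the uterus; KI-67 and mitotic indices counted per 1000 cells. Values given as mean ± SE.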

In data set [19] the test system is Rhesus monkey. The experiment in a line: Effect on functionalis KI67 assessed as number of KI67 labeled cells of rhesus monkey. It counts as functional, Macaca mulatta. The gist of the method:
as §2

Data set [20] deals with Rhesus monkey. The experiment in a line: Effect on cell proliferation in rhesus monkey assessed basalis mitotic index. It counts as functional, Macaca mulatta. The gist of the method:
as §2

Data set [21] deals with Rhesus monkey. Kind of data set: Effect on myometrial weight of rhesus monkey. In kind it is functional, Macaca mulatta. An outline of the steps:
as §2

For data set [22], the species on record is Rattus norvegicus. The experiment in a line: Antagonist activity in rat uterus assessed as progesterone-induced decidualization response in stromal cells. In kind it is functional. An outline of the steps: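 Female rat decidualization model: compound given orally in 0.5% methyl cellulose/2% Tween 80 to antagonize the progesterone-induced decidual response of uterine stromal cells. ED50 reported.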

Data set [23] has as its target T2, Androgen receptor (Homo sapiens, UniProt P10275).
T2 sequence (P10275 whole entry): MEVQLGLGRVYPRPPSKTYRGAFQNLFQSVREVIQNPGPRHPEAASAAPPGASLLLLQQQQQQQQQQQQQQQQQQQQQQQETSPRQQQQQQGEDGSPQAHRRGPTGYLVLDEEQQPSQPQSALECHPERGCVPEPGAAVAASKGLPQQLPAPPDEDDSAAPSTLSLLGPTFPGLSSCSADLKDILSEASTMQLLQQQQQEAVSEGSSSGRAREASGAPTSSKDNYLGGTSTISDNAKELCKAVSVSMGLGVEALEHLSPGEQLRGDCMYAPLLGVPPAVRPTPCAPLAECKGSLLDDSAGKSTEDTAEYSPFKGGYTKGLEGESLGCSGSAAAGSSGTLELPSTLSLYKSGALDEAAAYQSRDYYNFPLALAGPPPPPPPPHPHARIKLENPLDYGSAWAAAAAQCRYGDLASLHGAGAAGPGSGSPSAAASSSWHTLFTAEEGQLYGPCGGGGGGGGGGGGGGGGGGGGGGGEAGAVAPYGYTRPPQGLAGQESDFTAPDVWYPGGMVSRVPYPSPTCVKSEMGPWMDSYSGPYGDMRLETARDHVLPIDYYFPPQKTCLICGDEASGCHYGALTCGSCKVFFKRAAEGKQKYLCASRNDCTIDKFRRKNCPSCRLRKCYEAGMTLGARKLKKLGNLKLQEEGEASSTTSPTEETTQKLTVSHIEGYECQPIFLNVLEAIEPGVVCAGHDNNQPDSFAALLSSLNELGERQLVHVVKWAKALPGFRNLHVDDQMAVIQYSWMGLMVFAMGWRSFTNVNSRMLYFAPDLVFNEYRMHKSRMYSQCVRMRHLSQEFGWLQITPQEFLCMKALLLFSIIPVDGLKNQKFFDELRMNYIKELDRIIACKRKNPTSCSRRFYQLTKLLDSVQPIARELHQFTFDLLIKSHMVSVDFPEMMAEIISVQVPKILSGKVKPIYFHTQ

With `Cn1c(C#N)ccc1-c1cc(F)c2c(c1)C(C)(C)C(=O)N2`, the concentration for half-maximal inhibition (IC50) came to 5 nM in data set [1], 4.1 nM in data set [2] and 196 nM in [23]. Further, the half-life is above 0.5 h in data set [3]; 9.3 h in [4]; 7.8 h in data set [7]; 9.5 h in data set [8]; 9.4 h in data set [10]; 15.7 h in data set [16]. This molecule also displayed a bioavailability in data set [5] of 31%. In data set [6], this molecule came in with a C0 of 856 ng/mL. For the same molecule, the clearance turned out to be 4 mL/min/kg in [9], 4 mL/min/kg in data set [11] and 7 mL/min/kg in data set [14]. The Vd in data set [12] turned out to be 2.4 L/kg. For the same molecule, the AUC(0-inf) in [13] was found to be 4650 ng·h/mL; in data set [17] it was 5740 ng·h/mL. This molecule also registered a maximum concentration (Cmax) in data set [15] of 179 ng/mL. Moreover, the Activity in data set [18] is 60 mg; in data set [19], 105; in [20], 0; in [21], 1760 mg. Also, the ED50 in data set [22] worked out at 0.3 mg/kg.
